Measurements published in ChEMBL document CHEMBL3232774, “Symmetric bis-chalcones as a new type of breast cancer resistance protein inhibitors with a mechanism different from that of chromones” (J Med Chem, 2014).

Columns and labels:
[1] = target: T1, ABCG2 (Homo sapiens, UniProt Q9UNQ0); experiment: Inhibition of ABCG2 (unknown origin) transfected in HEK293 cells assessed as inhibition of mitoxantrone efflux at 5 uM after 30 mins by flow cytometry relative to control; assay type: cell-based; settings: HEK293 cells transfected with ABCG2, probe mitoxantrone
T1 sequence (Q9UNQ0 whole entry): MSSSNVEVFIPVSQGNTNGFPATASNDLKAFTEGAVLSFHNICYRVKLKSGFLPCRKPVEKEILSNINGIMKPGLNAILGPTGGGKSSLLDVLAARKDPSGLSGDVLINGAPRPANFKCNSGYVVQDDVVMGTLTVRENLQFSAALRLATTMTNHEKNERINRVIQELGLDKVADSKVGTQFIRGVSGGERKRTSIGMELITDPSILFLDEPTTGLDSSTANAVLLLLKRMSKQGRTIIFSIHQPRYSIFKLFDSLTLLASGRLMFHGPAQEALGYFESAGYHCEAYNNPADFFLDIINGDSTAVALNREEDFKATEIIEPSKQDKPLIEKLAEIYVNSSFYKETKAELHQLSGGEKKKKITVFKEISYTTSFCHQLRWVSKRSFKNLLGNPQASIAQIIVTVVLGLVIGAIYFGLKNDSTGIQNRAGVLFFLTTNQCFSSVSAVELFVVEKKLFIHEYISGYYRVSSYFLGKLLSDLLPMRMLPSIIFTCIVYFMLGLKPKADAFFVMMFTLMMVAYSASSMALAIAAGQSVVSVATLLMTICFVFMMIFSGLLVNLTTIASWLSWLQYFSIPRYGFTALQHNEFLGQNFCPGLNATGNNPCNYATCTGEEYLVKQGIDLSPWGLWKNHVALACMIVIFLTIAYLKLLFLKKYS
How it was run: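 HEK293-ABCG2 cells (1.5 × 10⁵/well, grown 48 h) exposed to 5 μM mitoxantrone for 30 min at 37 °C with compound (increasing concentrations up to 10 μM); washed, trypsinized, FL4 flow cytometry, ≥10 000 events.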

[2] = target: T2, Broad substrate specificity ATP-binding cassette transporter ABCG2 (Homo sapiens, UniProt Q9UNQ0); experiment: Inhibition of ABCG2 (unknown origin) transfected in HEK293 cells assessed as inhibition of mitoxantrone efflux after 30 mins by flow cytometry relative to control; assay type: cell-based
T2 sequence (Q9UNQ0 whole entry): T1 sequence (Q9UNQ0 whole entry)

[3] = target: T2, Broad substrate specificity ATP-binding cassette transporter ABCG2; experiment: Inhibition of ABCG2 (unknown origin) transfected in HEK293 cells assessed as inhibition of mitoxantrone efflux at 5 uM after 30 mins in presence of 0.1 uM (2E,2'E)-1,1'-(1,4-Phenylene)bis(3-(2,6-dimethoxyphenyl)-prop-2-en-1-one) by flow cytometry; assay type: cell-based
[4] = target: T2, Broad substrate specificity ATP-binding cassette transporter ABCG2; experiment: Inhibition of human ABCG2 transfected in Sf9 insect cells assessed as inhibition of basal ATPase activity in absence of substrate drug after 30 mins by colorimetry; settings: sf9, 0.5 h
How it was run: (§1)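 Cholesterol-loaded membranes from Sf9 cells overexpressing human ABCG2 (0.5 mg/mL; 10 μg/sample) in 50 mM Tris-HCl, 50 mM NaCl, pH 8.0, with or without 0.33 mM orthovanadate, no transport substrate; started with 3.9 mM ATP-Mg, 30 min at 37 °C; stopped with SDS; phosphate released read with molybdate/ascorbic acid at 880 nm; vanadate-sensitive basal activity taken as 100%.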

[5] = target: T2, Broad substrate specificity ATP-binding cassette transporter ABCG2; experiment: Inhibition of ABCG2 (unknown origin)-mediated mitoxantrone efflux transfected in HEK293 cells assessed as potentiation of mitoxantrone-induced cytotoxicity at 0.5 uM after 72 hrs by MTT assay; assay type: cell-based; settings: hek293, 72 h
How it was run: (§2)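 HEK293-ABCG2 and vector-control HEK293-pcDNA3.1 cells were seeded at 1 × 10⁴/well and grown 24 h, then exposed 72 h to mitoxantrone (0–25 nM). ABCG2 cells were also given bis-chalcone at 0.1 or 0.5 μM. MTT was added for 4 h, formazan dissolved in DMSO/ethanol (1:1) and read at 570 nm. IC50 = mitoxantrone concentration giving 50% survival.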

[6] = target: Multidrug resistance-associated protein 1 (Homo sapiens, UniProt P33527); experiment: Inhibition of ABCC1 (unknown origin) transfected in HEK293 cells assessed as inhibition of calcein-AM efflux up to 10 uM after 30 mins by flow cytometry relative to control; assay type: cell-based; settings: hek293, 0.5 h
Multidrug resistance-associated protein 1, sequence (P33527 whole entry): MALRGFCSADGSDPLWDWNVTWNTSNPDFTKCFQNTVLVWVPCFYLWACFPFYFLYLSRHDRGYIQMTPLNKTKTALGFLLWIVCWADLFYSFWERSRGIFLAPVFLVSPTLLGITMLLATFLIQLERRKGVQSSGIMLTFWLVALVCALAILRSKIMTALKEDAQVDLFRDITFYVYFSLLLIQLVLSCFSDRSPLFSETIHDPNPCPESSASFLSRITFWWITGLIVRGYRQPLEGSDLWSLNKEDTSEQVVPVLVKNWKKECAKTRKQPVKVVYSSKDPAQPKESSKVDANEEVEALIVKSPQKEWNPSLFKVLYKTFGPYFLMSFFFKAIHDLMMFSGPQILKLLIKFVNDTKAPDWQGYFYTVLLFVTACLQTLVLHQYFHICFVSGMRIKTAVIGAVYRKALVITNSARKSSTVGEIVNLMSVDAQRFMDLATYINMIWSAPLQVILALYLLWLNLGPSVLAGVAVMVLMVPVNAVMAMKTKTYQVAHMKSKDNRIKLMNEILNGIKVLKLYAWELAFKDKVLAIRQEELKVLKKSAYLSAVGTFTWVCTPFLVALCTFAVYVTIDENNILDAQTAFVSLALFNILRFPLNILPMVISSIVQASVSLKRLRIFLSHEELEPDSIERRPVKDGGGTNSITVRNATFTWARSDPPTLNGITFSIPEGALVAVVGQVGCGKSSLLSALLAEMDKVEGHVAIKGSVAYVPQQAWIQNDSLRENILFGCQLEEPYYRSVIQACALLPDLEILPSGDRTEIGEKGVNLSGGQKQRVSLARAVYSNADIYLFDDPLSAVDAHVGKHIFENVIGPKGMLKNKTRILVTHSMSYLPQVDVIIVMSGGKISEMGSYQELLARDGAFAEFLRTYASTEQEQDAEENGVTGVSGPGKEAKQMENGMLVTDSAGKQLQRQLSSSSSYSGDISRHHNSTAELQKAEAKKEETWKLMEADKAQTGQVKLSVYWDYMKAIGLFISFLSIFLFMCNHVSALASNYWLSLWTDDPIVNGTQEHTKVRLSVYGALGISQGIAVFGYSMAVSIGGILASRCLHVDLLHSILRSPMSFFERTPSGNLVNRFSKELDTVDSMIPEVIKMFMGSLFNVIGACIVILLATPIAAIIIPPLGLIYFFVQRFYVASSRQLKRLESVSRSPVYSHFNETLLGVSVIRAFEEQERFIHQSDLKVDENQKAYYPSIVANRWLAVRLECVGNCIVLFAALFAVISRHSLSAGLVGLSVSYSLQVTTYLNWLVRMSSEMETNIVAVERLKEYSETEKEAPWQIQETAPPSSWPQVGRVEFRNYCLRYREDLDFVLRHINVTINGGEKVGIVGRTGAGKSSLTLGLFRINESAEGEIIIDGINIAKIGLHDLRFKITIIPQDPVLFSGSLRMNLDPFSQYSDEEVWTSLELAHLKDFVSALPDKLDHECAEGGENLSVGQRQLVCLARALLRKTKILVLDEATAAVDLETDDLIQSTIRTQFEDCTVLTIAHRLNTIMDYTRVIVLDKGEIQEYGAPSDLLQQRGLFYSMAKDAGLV
How it was run: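 HEK293-ABCC1 cells (2 × 10⁵/well, kept in 200 μg/mL hygromycin B) were exposed to 0.2 μM calcein-AM for 30 min at 37 °C with bis-chalcone at 1 or 10 μM. Calcein was read by FL1 flow cytometry, ≥10 000 events. Inhibition was expressed relative to HEK293/pcDNA5 cells, whose maximal accumulation equals complete inhibition.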

[7] = target: T3, ABCG2 ATPase (Homo sapiens, UniProt Q9UNQ0); experiment: Activation of human ABCG2 transfected in Sf9 insect cells assessed as stimulation of basal ATPase activity in absence of substrate drug after 30 mins by colorimetry; settings: Sf9 insect cells transfected with human ABCG2, read-out: FC; how it was run: as §1
T3 sequence (Q9UNQ0 whole entry): T1 sequence (Q9UNQ0 whole entry)

[8] = system: ATP-binding cassette sub-family G member 2 (Homo sapiens); experiment: Inhibition of ABCG2-mediated mitoxantrone efflux in mitoxantrone-selected human PANC1 cells overexpressing ABCG2; settings: PANC-1
[9] = system: HEK293; experiment: Cytotoxicity against HEK293 cells overexpressing ABCG2 at 0.5 uM after 72 hrs by MTT assay; assay type: ADME, cell-based; settings: human, hek293, 72 h; how it was run: as §2
[10] = target: T3, ABCG2 ATPase; experiment: (§3) Inhibition of human ABCG2 ATPase activity transfected in Sf9 insect cells using quercetin as substrate after 30 mins by colorimetry relative to control; settings: human, Sf9 insect cells transfected with human ABCG2, probe quercetin; read-out: Imax
How it was run: (§4)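 Vanadate-sensitive ATPase of cholesterol-loaded human ABCG2 Sf9 membranes (0.5 mg/mL; 10 μg/sample), 50 mM Tris-HCl/50 mM NaCl pH 8.0, with 2 μM quercetin. ATP-Mg 3.9 mM, 30 min, 37 °C. Phosphate measured colorimetrically at 880 nm. Coupled activity = total minus basal, taken as 100%. IC50 is the concentration giving 50% inhibition.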

[11] = target: T2, Broad substrate specificity ATP-binding cassette transporter ABCG2; experiment: as §3; how it was run: as §4
[12] = target: ATP-dependent translocase ABCB1 (Homo sapiens, UniProt P08183); experiment: Inhibition of ABCB1 (unknown origin) transfected in mouse NIH/3T3 cells assessed as inhibition of mitoxantrone efflux up to 10 uM after 30 mins by flow cytometry relative to control; assay type: cell-based; settings: nih/3t3, 0.5 h
ATP-dependent translocase ABCB1, sequence (P08183 whole entry): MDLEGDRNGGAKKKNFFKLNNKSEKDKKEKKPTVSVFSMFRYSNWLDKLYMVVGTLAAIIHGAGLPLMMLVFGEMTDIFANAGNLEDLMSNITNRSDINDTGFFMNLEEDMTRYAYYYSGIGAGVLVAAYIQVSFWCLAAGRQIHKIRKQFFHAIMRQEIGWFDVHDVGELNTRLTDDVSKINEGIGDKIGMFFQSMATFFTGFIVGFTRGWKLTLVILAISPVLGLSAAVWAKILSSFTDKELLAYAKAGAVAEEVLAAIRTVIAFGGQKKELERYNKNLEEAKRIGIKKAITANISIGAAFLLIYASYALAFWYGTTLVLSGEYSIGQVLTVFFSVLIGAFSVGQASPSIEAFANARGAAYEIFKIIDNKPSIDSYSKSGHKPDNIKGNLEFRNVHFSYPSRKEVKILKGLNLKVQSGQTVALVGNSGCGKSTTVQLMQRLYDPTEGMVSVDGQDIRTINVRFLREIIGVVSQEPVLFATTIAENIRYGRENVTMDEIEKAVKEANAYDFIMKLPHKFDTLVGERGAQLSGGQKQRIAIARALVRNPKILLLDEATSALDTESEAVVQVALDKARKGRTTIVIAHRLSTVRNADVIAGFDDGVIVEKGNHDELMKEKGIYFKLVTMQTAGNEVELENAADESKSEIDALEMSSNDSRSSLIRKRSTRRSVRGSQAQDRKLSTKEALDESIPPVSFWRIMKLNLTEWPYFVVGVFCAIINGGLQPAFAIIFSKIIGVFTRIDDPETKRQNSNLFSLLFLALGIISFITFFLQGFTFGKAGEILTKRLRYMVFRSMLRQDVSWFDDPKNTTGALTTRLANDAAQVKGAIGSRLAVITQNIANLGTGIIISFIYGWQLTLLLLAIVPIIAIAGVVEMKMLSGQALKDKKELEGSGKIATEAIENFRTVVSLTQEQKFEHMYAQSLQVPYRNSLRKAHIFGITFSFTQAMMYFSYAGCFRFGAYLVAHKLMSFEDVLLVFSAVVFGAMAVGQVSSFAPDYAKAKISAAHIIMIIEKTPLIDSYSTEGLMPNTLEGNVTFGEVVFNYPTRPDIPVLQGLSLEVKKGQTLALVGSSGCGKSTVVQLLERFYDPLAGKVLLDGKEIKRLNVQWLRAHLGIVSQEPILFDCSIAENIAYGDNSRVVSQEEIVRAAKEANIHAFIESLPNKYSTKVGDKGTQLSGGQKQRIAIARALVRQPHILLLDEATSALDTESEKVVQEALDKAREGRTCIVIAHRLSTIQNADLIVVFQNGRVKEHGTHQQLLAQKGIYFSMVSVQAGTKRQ
How it was run: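 NIH-3T3-ABCB1 cells (1.5 × 10⁵/well, 48 h, kept in 60 ng/mL colchicine) were given 5 μM mitoxantrone for 30 min at 37 °C with bis-chalcone at 1 or 10 μM. Fluorescence was read by FL4 flow cytometry, ≥10 000 events. Inhibition was expressed relative to parental NIH-3T3 cells, whose maximal accumulation was taken as complete inhibition.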

[13] = system: HEK293; experiment: Cytotoxicity against HEK293 cells after 72 hrs by MTT assay; assay type: cell-based; settings: Homo sapiens, HEK293, 72 h; how it was run: as §2
[14] = system: HEK293; experiment: Cytotoxicity against HEK293 cells overexpressing ABCG2 after 72 hrs by MTT assay; assay type: ADME, cell-based; settings: Homo sapiens, HEK293, 72 h; how it was run: as §2

SMILES | inhibition at 0.5 h, 5 µM [1] [%] | EC50 [2] [nM] | further results
COc1ccc(/C=C/C(=O)c2ccc(C(=O)/C=C/c3ccc(OC)c(OC)c3)cc2)cc1OC | 63 | 2100 | –
COc1ccc2[nH]cc(CCNC(=O)c3cc(=O)c4c(OCc5ccc(Br)cc5)cccc4o3)c2c1 | – | 94 | EC50 [3]: 31 nM; inhibition (INH) [4]: Active
O=C(/C=C/c1ccccc1)c1ccc(C(=O)/C=C/c2ccccc2)cc1 | 13 | – | –
COc1ccc(/C=C/C(=O)c2ccc(C(=O)/C=C/c3ccc(OC)cc3)cc2)cc1 | 18 | – | –
COc1cc(/C=C/C(=O)c2ccc(C(=O)/C=C/c3cc(OC)c(OC)c(OC)c3)cc2)cc(OC)c1OC | 43 | – | –
O=C(/C=C/c1ccc2c(c1)OCO2)c1ccc(C(=O)/C=C/c2ccc3c(c2)OCO3)cc1 | 11 | – | –
COc1ccc(OC)c(/C=C/C(=O)c2ccc(C(=O)/C=C/c3cc(OC)ccc3OC)cc2)c1 | 96 | 700 | –
O=C(/C=C/c1ccc2ccccc2c1)c1ccc(C(=O)/C=C/c2ccc3ccccc3c2)cc1 | 7 | – | –
O=C(/C=C/c1cccc2ccccc12)c1ccc(C(=O)/C=C/c2cccc3ccccc23)cc1 | 13 | – | –
COc1cc(OC)c(OC)cc1/C=C/C(=O)c1ccc(C(=O)/C=C/c2cc(OC)c(OC)cc2OC)cc1 | 96 | 300 | –
O=C(O)c1ccc(/C=C/C(=O)c2ccc(C(=O)/C=C/c3ccc(C(=O)O)cc3)cc2)cc1 | 2 | – | –
COc1cc(OC)c(/C=C/C(=O)c2ccc(C(=O)/C=C/c3c(OC)cc(OC)cc3OC)cc2)c(OC)c1 | 92 | 400 | –
COc1cc(/C=C/C(=O)c2ccc(C(=O)/C=C/c3ccc(O)c(OC)c3)cc2)ccc1O | 0 | – | –
O=C(/C=C/c1ccc2nccnc2c1)c1ccc(C(=O)/C=C/c2ccc3nccnc3c2)cc1 | 18 | – | –
CN(C)c1ccc(/C=C/C(=O)c2ccc(C(=O)/C=C/c3ccc(N(C)C)cc3)cc2)cc1 | 34 | – | –
CN(C)c1ccc(/C=C/C(=O)c2ccc(C(=O)/C=C/c3ccc(N(C)C)c4ccccc34)cc2)c2ccccc12 | 17 | – | –
COc1ccc(/C=C/C(=O)c2ccc(C(=O)/C=C/c3ccc(OC)c(OC)c3OC)cc2)c(OC)c1OC | 86 | 1400 | –

SMILES | inhibition at 0.5 h, 5 µM [1] [%] | EC50 [2] [nM] | further results
COc1ccc(C(=O)/C=C/c2ccc(/C=C/C(=O)c3ccc(OC)cc3)cc2)cc1 | 27 | – | –
COc1cc(C(=O)/C=C/c2ccc(/C=C/C(=O)c3cc(OC)c(OC)c(OC)c3)cc2)cc(OC)c1OC | 73 | 1100 | –
COc1cccc(C(=O)/C=C/c2ccc(/C=C/C(=O)c3cccc(OC)c3)cc2)c1 | 73 | 2300 | –
COc1ccc(C(=O)/C=C/c2ccc(/C=C/C(=O)c3ccc(OC)c(OC)c3)cc2)cc1OC | 97 | 800 | –
COc1ccc(C(=O)/C=C/c2ccc(/C=C/C(=O)c3ccc(OC)cc3OC)cc2)c(OC)c1 | 86 | 900 | –
O=C(/C=C/c1ccc(/C=C/C(=O)c2ccc3c(c2)OCO3)cc1)c1ccc2c(c1)OCO2 | 19 | – | –
COc1ccc(OC)c(C(=O)/C=C/c2ccc(/C=C/C(=O)c3cc(OC)ccc3OC)cc2)c1 | 74 | 1300 | –
O=C(/C=C/c1ccc(/C=C/C(=O)c2ccc3ccccc3c2)cc1)c1ccc2ccccc2c1 | 45 | – | –
COc1cc(OC)cc(C(=O)/C=C/c2ccc(/C=C/C(=O)c3cc(OC)cc(OC)c3)cc2)c1 | 78 | 500 | inhibition (INH) [5]: Active; inhibition (INH) [6]: Not Active; fold induction at 0.5 h [7]: 1.8; EC50 [8]: 210 nM; inhibition (INH) [4]: Not Active; Activity [9]: Non-toxic; Emax at 0.5 h [10]: 72%; IC50 [11]: 270 nM; inhibition (INH) [12]: Not Active
O=C(/C=C/c1ccc(/C=C/C(=O)c2cccc3ccccc23)cc1)c1cccc2ccccc12 | 23 | – | –
O=C(/C=C/c1ccc(/C=C/C(=O)c2ccccc2)cc1)c1ccccc1 | 25 | – | –
COc1ccccc1C(=O)/C=C/c1ccc(/C=C/C(=O)c2ccccc2OC)cc1 | 95 | 1100 | –
COc1cc(OC)c(C(=O)/C=C/c2ccc(/C=C/C(=O)c3cc(OC)c(OC)cc3OC)cc2)cc1OC | 41 | – | –
O=C(O)c1ccc(C(=O)/C=C/c2ccc(/C=C/C(=O)c3ccc(C(=O)O)cc3)cc2)cc1 | 0 | – | –
COc1cc(OC)c(C(=O)/C=C/c2ccc(/C=C/C(=O)c3c(OC)cc(OC)cc3OC)cc2)c(OC)c1 | 66 | 1800 | –
COc1cc(C(=O)/C=C/c2ccc(/C=C/C(=O)c3ccc(O)c(OC)c3)cc2)ccc1O | 28 | – | –
O=C1c2c(O)ccc(O)c2C(=O)c2c(NCCNCCO)ccc(NCCNCCO)c21 [MITOXANTRONE] | – | – | IC50 [13]: 10 nM; IC50 [14]: 26.6 nM
